Measured values: ChEMBL document CHEMBL3739417, “Synthesis and biological evaluation of novel 4,5-disubstituted 2H-1,2,3-triazoles as cis-constrained analogues of combretastatin A-4” (2015)

Assays:
Format in all cases: functional
KM12 = assay: Growth inhibition of human KM12 cells after 48 hrs by sulforhodamine B assay; conditions: KM12, 48 h
Outline: (§1)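 NCI-60 panel screen by SRB assay (Rubinstein method). Percentage growth taken from optical density of SRB colour, read before and 48 hrs after exposure to compound or vehicle control. All analogues first screened at 10^-5 M. Analogues giving 60% growth inhibition at that level in at least eight lines then went to a five-concentration dose-response study.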

[1] = Growth inhibition of human HCT15 cells after 48 hrs by sulforhodamine B assay; conditions: HCT-15, 48 h; outline: as §1
[2] = Growth inhibition of human DU145 cells after 48 hrs by sulforhodamine B assay; conditions: DU-145, 48 h; outline: as §1
786-0 = assay: Growth inhibition of human 786-0 cells after 48 hrs by sulforhodamine B assay; conditions: 786-0, 48 h; outline: as §1
[3] = Growth inhibition of human HCC2998 cells after 48 hrs by sulforhodamine B assay; conditions: HCC 2998, 48 h; outline: as §1
K562 = assay: Growth inhibition of human K562 cells after 48 hrs by sulforhodamine B assay; conditions: K562, 48 h; outline: as §1
MDA-MB-435 = assay: Growth inhibition of human MDA-MB-435 cells after 48 hrs by sulforhodamine B assay; conditions: MDA-MB-435, 48 h
Outline: (§2)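 NCI-60 sulforhodamine B screen. Compounds were first tested at a single dose of 10⁻⁵ M; hits, defined as ≥60% growth inhibition in at least eight lines, went on to a five-concentration dose–response. SRB optical density was read before and 48 h after exposure to compound or vehicle. Percentage growth was calculated from OD.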

A549 = assay: Growth inhibition of human A549/ATCC cells after 48 hrs by sulforhodamine B assay; conditions: A549, 48 h; outline: as §1
[4] = Growth inhibition of human SF295 cells after 48 hrs by sulforhodamine B assay; conditions: SF-295, 48 h; outline: as §1
[5] = Growth inhibition of human SKOV3 cells after 48 hrs by sulforhodamine B assay; conditions: SK-OV-3, 48 h; outline: as §1
[6] = Growth inhibition of human HCT116 cells after 48 hrs by sulforhodamine B assay; conditions: HCT-116, 48 h; outline: as §1
[7] = Growth inhibition of human RPMI8226 cells after 48 hrs by sulforhodamine B assay; conditions: RPMI-8226, 48 h; outline: as §1
ACHN = assay: Growth inhibition of human ACHN cells after 48 hrs by sulforhodamine B assay; outline: as §1
MDA-MB-231 = assay: Growth inhibition of human MDA-MB-231 cells after 48 hrs by sulforhodamine B assay; conditions: MDA-MB-231, 48 h; outline: as §1
[8] = Growth inhibition of human HOP92 cells after 48 hrs by sulforhodamine B assay; conditions: HOP-92, 48 h; outline: as §1
NCI-H460 = assay: Growth inhibition of human NCI-H460 cells after 48 hrs by sulforhodamine B assay; conditions: NCI-H460, 48 h; outline: as §1
SR = assay: Growth inhibition of human SR cells after 48 hrs by sulforhodamine B assay; outline: as §1
NCI-H23 = assay: Growth inhibition of human NCI-H23 cells after 48 hrs by sulforhodamine B assay; conditions: NCI-H23, 48 h; outline: as §1
[9] = Growth inhibition of human HOP62 cells after 48 hrs by sulforhodamine B assay; conditions: HOP-62, 48 h; outline: as §1
U-251 = assay: Growth inhibition of human U251 cells after 48 hrs by sulforhodamine B assay; conditions: U-251, 48 h; outline: as §1
[10] = Growth inhibition of human SF268 cells after 48 hrs by sulforhodamine B assay; conditions: SF-268, 48 h; outline: as §1
[11] = Growth inhibition of human COLO205 cells after 48 hrs by sulforhodamine B assay; conditions: COLO 205, 48 h; outline: as §1
CAKI-1 = assay: Growth inhibition of human CAKI-1 cells after 48 hrs by sulforhodamine B assay; conditions: CAKI-1, 48 h; outline: as §1
MDA-MB-468 = assay: Growth inhibition of human MDA-MB-468 cells after 48 hrs by sulforhodamine B assay; conditions: MDA-MB-468, 48 h; outline: as §1
SK-MEL-2 = assay: Growth inhibition of human SK-MEL-2 cells after 48 hrs by sulforhodamine B assay; conditions: SK-MEL-2, 48 h; outline: as §1
MCF7 = assay: Growth inhibition of human MCF7 cells after 48 hrs by sulforhodamine B assay; conditions: MCF7, 48 h; outline: as §1
CCRF-CEM = assay: Growth inhibition of human CCRF-CEM cells after 48 hrs by sulforhodamine B assay; outline: as §1
[12] = Growth inhibition of human OVCAR3 cells after 48 hrs by sulforhodamine B assay; conditions: OVCAR-3, 48 h; outline: as §2
HT-29 = assay: Growth inhibition of human HT-29 cells after 48 hrs by sulforhodamine B assay; conditions: HT-29, 48 h; outline: as §1
[13] = Growth inhibition of human HL-60(TB) cells after 48 hrs by sulforhodamine B assay; conditions: HL-60, 48 h; outline: as §1
[14] = Growth inhibition of human IGROV1 cells after 48 hrs by sulforhodamine B assay; conditions: IGROV-1, 48 h; outline: as §1
[15] = Growth inhibition of human LOXIMVI cells after 48 hrs by sulforhodamine B assay; conditions: LOX IMVI; outline: as §1
[16] = Growth inhibition of human SNB75 cells after 48 hrs by sulforhodamine B assay; conditions: SNB-75, 48 h; outline: as §1
[17] = Growth inhibition of human NCI-ADR-RES cells after 48 hrs by sulforhodamine B assay; outline: as §1
A498 = assay: Growth inhibition of human A498 cells after 48 hrs by sulforhodamine B assay; conditions: A498, 48 h; outline: as §2
[18] = Growth inhibition of human PC3 cells after 48 hrs by sulforhodamine B assay; conditions: PC-3, 48 h; outline: as §1
SK-MEL-5 = assay: Growth inhibition of human SK-MEL-5 cells after 48 hrs by sulforhodamine B assay; conditions: SK-MEL-5, 48 h; outline: as §1
[19] = read-out: LD50 (the source's name)

Clc1ccc(-c2n[nH]nc2-c2ccccn2)c(Cl)c1
GI50 (KM12): 6.87 µM | LC50 (concentration killing 50% of cells) (KM12; read-out: LD50): > 100 µM | GI50 [1]: 2.93 µM | CC50 [1, 19]: > 100 µM | GI50 [2]: 1.41 µM | CC50 [2, 19]: > 100 µM | GI50 (786-0): 2.75 µM | LC50 (concentration killing 50% of cells) (786-0; read-out: LD50): > 100 µM | GI50 [3]: 9.16 µM | CC50 [3, 19]: > 100 µM | GI50 (K562): 5.5 µM | CC50 (K562; [19]): > 100 µM | GI50 (MDA-MB-435): 2.2 µM | LC50 (concentration killing 50% of cells) (MDA-MB-435; read-out: LD50): > 100 µM | GI50 (A549): 4.85 µM | CC50 (A549; [19]): > 100 µM | GI50 [4]: 3.01 µM | CC50 [4, 19]: > 100 µM | GI50 [5]: 2.72 µM | LC50 (concentration killing 50% of cells) ([5]; read-out: LD50): > 100 µM | GI50 [6]: 2.89 µM | CC50 [6, 19]: > 100 µM | GI50 [7]: 10.7 µM | CC50 [7, 19]: > 100 µM | GI50 (ACHN): 1.75 µM | CC50 (ACHN; [19]): > 100 µM | GI50 (MDA-MB-231): 5.89 µM | CC50 (MDA-MB-231; [19]): > 100 µM | GI50 [8]: 3.28 µM | CC50 [8, 19]: > 100 µM | GI50 (NCI-H460): 3.67 µM | CC50 (NCI-H460; [19]): > 100 µM | GI50 (SR): 5.43 µM | LC50 (concentration giving 50% net cell kill) (SR; read-out: LD50): > 100 µM | GI50 (NCI-H23): 9.13 µM | LC50 (concentration giving 50% cell kill) (NCI-H23; read-out: LD50): > 100 µM | GI50 [9]: 5.32 µM | LC50 (concentration killing 50% of cells) ([9]; read-out: LD50): > 100 µM | GI50 (U-251): 5.35 µM | CC50 (U-251; [19]): > 100 µM | GI50 [10]: 7.36 µM | CC50 [10, 19]: > 100 µM | GI50 [11]: 2.89 µM | CC50 [11, 19]: > 100 µM | GI50 (CAKI-1): 8.42 µM | CC50 (CAKI-1; [19]): > 100 µM | GI50 (MDA-MB-468): 3.2 µM | CC50 (MDA-MB-468; [19]): > 100 µM | GI50 (SK-MEL-2): 6.52 µM | CC50 (SK-MEL-2; [19]): > 100 µM | GI50 (MCF7): 2.58 µM | CC50 (MCF7; [19]): > 100 µM | GI50 (CCRF-CEM): 3.38 µM | LC50 (concentration killing 50% of cells) (CCRF-CEM; read-out: LD50): > 100 µM | GI50 [12]: 3.38 µM | LC50 (concentration giving 50% net cell kill) ([12]; read-out: LD50): > 100 µM | GI50 (HT-29): 4.56 µM | LC50 (concentration killing 50% of cells) (HT-29; read-out: LD50): > 100 µM | GI50 [13]: 5.75 µM | CC50 [13, 19]: > 100 µM | GI50 [14]: 5.94 µM | CC50 [14, 19]: > 100 µM | GI50 [15]: 4.83 µM | CC50 [15, 19]: > 100 µM | GI50 [16]: 1.58 µM | CC50 [16, 19]: > 100 µM | GI50 [17]: 3.92 µM | CC50 [17, 19]: > 100 µM | GI50 (A498): 3.18 µM | LC50 (50% net cell kill) (A498; read-out: LD50): > 100 µM | GI50 [18]: 4.5 µM | CC50 [18, 19]: > 100 µM | GI50 (SK-MEL-5): 7.89 µM | CC50 (SK-MEL-5; [19]): > 100 µM
